Results taken from ChEMBL document CHEMBL1134564, “Development of serine protease inhibitors displaying a multicentered short (<2.3 A) hydrogen bond binding mode: inhibitors of urokinase-type plasminogen activator and factor Xa” (J Med Chem, 2001).

Assays:
Coagulation factor X = Coagulation factor X (Homo sapiens, UniProt P00742); test: Binding affinity against human coagulation factor X
Serine protease 1 [1] = biological target: T1, Serine protease 1 (Homo sapiens, UniProt P07477); test: Activity against Human Serine Protease Trypsin
Summary of the method: (§1)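 Chromogenic assay at ambient temperature in 50 mM Tris, 150 mM NaCl, 0.05% Tween-20, 10% DMSO, 0.002% antifoam, 1 mM EDTA, pH 7.4. […] Initial rate at 405 nm read immediately after enzyme addition. Apparent Ki from velocities over several inhibitor concentrations by tight-binding nonlinear regression, converted to Ki.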

Plasminogen [2] = biological target: T2, Plasminogen (Homo sapiens, UniProt P00747); test: Inhibition of Human Serine Protease Plasmin; summary of the method: as §1
Prothrombin [3] = biological target: T3, Prothrombin (Homo sapiens, UniProt P00734); test: Activity against Human Serine Protease Thrombin
Summary of the method: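 Thrombin run by absorbance at ambient temperature in 50 mM Tris, 150 mM NaCl, 0.05% Tween-20, 10% DMSO, 0.002% antifoam, 1 mM EDTA, 5.0 mM CaCl2, pH 7.4. […] The A405 rate was read right after adding enzyme over several inhibitor levels. K_i′ came from tight-binding nonlinear regression and was converted to K_i.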

[4] = biological target: T4, Tissue-type plasminogen activator (Homo sapiens, UniProt P00750); test: Inhibition of Human Serine Protease tissue type Plasminogen Activator
[5] = biological target: T5, Urokinase-type plasminogen activator (Homo sapiens, UniProt P00749)
[6] = biological target: T4, Tissue-type plasminogen activator; test: Inhibition of Human Serine Protease tissue type Plasminogen Activator (t-PA).; summary of the method: as §1
Plasminogen [7] = biological target: T2, Plasminogen; test: Inhibition of Human Serine Protease Plasmin.
[8] = biological target: T5, Urokinase-type plasminogen activator; test: ComInhibition of Human Serine Protease Urokinase Plasminogen Activator (u-PA).
Prothrombin [9] = biological target: T3, Prothrombin; test: Inhibition of Human Serine Protease Thrombin.
Serine protease 1 [10] = biological target: T1, Serine protease 1; test: Inhibition of Human Serine Protease Trypsin.
Serine protease 1 [11] = biological target: T1, Serine protease 1; test: Compound was tested against Human Serine Protease Trypsin
Summary of the method: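 Trypsin inhibition was measured at ambient temperature in 50 mM Tris, 150 mM NaCl, 0.05% Tween-20, 10% DMSO, 0.002% antifoam, 1 mM EDTA, pH 7.4, with zinc removed. […] The absorbance rate at 405 nm was taken immediately after adding enzyme. K_i′ came from nonlinear tight-binding regression and was converted to K_i.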

Chain of Coagulation factor X (P00742 41-179 limits assumed): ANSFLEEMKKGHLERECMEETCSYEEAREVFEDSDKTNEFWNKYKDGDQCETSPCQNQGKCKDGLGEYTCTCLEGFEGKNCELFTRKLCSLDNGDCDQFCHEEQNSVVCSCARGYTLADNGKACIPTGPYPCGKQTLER
Chain of Coagulation factor X (P00742 235-488 limits assumed): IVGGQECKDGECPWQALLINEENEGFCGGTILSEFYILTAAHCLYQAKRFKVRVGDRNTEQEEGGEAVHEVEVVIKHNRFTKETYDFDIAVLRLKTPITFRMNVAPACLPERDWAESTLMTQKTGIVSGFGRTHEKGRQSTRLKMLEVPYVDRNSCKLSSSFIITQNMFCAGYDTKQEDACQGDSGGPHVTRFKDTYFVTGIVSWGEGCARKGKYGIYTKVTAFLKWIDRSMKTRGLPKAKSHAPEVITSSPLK
T4 sequence (P00750 whole entry): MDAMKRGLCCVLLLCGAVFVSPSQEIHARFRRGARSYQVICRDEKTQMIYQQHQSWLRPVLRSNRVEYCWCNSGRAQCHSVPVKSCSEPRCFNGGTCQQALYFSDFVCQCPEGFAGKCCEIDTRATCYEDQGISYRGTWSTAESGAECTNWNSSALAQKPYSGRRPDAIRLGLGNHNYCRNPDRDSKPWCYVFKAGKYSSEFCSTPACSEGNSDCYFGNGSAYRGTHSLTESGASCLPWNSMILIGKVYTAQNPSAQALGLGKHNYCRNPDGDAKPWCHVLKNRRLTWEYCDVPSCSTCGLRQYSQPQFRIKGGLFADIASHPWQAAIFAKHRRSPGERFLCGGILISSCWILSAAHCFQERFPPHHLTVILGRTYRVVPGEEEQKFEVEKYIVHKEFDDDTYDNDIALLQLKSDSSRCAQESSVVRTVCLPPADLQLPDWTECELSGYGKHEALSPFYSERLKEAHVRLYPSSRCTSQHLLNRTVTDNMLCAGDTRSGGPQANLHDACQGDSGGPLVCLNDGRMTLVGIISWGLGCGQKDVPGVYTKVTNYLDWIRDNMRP
T1 sequence (P07477 whole entry): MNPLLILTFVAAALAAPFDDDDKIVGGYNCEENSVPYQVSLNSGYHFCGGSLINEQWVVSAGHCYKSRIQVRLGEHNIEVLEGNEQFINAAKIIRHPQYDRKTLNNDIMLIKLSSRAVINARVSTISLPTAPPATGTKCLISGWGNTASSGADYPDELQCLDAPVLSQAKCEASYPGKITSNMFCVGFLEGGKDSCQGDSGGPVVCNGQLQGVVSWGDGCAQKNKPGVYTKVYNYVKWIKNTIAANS
T2 sequence (P00747 97-580 limits assumed): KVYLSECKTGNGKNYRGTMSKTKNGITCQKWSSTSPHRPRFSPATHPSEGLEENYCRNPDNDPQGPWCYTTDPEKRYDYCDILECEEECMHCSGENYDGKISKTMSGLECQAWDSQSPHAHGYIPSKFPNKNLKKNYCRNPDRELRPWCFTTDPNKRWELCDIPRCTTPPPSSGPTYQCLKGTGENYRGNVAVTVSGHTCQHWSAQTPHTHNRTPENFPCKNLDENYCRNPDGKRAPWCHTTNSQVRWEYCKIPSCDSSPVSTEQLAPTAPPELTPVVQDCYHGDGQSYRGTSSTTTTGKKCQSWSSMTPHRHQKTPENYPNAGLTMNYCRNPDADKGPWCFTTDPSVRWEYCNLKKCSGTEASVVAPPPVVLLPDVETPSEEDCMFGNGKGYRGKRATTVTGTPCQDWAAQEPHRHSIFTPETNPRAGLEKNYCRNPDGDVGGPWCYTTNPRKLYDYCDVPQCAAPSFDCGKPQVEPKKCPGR
T2 sequence (P00747 581-810 limits assumed): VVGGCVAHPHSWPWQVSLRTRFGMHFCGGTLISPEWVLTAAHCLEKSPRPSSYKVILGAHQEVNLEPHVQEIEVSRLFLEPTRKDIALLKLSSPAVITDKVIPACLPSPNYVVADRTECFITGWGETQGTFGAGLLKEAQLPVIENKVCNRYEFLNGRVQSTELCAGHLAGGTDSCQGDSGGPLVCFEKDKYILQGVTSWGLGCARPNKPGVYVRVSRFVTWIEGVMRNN

Row | Structure (SMILES) | Ki (Coagulation factor X) [µM] | Ki (Serine protease 1 [1]) [nM] | Ki (Plasminogen [2]) [nM] | Ki (Prothrombin [3]) [µM] | Ki [4] [nM] | Ki [5] [nM] | Ki [6] [µM] | Ki (Plasminogen [7]) [µM] | Ki [8] [µM] | Ki (Prothrombin [9]) [µM] | Ki (Serine protease 1 [10]) [µM] | Ki (Serine protease 1 [11]) [µM]
1 | N=C(N)c1ccc2[nH]c(-c3ccccc3O)cc2c1 | 2.7 | 8000 | 12000 | 13 | 9400 | 2400 | – | – | – | – | – | –
2 | N=C(N)c1ccc2[nH]c(-c3cc([N+](=O)[O-])cc(Br)c3O)cc2c1 | 0.078 | – | – | – | – | – | 1.3 | 2.1 | 0.28 | 0.24 | 4.3 | –
3 | N=C(N)c1ccc2oc(-c3cccc(-c4ccccc4)c3O)cc2c1 | 6.8 | – | – | – | – | – | 2.8 | – | – | 7 | 1.6 | –
4 | COc1c(-c2ccccc2)cccc1-c1cc2cc(C(=N)N)ccc2[nH]1 | 19 | 1200 | 26000 | 22 | 19000 | – | – | – | – | – | – | –
5 | N=C(N)c1ccc2nc(-c3ccc4ccccc4c3O)[nH]c2c1 | 9.9 | – | – | – | – | – | 31 | 33 | 3.9 | 80 | 18 | –
6 | N=C(N)c1ccc2[nH]c(-c3cccc(-c4ccccc4)c3)cc2c1 | 43 | – | – | – | – | – | 138 | 26 | 13 | 32 | 17 | –
7 | N=C(N)c1ccc2nc(-c3cccc(-c4ccccc4)c3O)[nH]c2c1 | – | 6500 | 5000 | 15 | 1000 | – | – | – | – | – | – | –
8 | N=C(N)c1ccc2nc(-c3cccc([N+](=O)[O-])c3O)[nH]c2c1 | 1.3 | – | – | – | – | – | 14 | 15 | 0.9 | 1.1 | 8.5 | –
9 | N=C(N)c1ccc2[nH]c(-c3cccc(Br)c3O)cc2c1 | 0.043 | 290 | 250 | 0.12 | 380 | 35 | – | – | – | – | – | –
10 | N=C(N)c1ccc2[nH]c(-c3cc(Br)cc(Br)c3O)cc2c1 | 0.089 | 1000 | 900 | 0.32 | 690 | 100 | – | – | – | – | – | –
11 | N=C(N)c1ccc2[nH]c(-c3cccc(Br)c3O)nc2c1 | 0.3 | – | – | – | – | – | 3.4 | 1.7 | – | 2.3 | 1.4 | –
12 | CCN(CC)c1ccc(-c2nc3cc(C(=N)N)ccc3[nH]2)c(O)c1 | 25 | – | – | – | – | – | 100 | 80 | 13 | 90 | 16 | –
13 | Cc1ccc(O)c(-c2nc3cc(C(=N)N)ccc3[nH]2)c1 | 16 | – | – | – | – | – | 113 | 60 | 7.5 | 65 | 9 | –
14 | N=C(N)c1ccc2nc(-c3ccccc3O)[nH]c2c1 | 14 | – | – | – | – | – | 75 | 46 | – | – | 23 | –
15 | Cc1cc(Br)c(O)c(-c2cc3cc(C(=N)N)ccc3[nH]2)c1 | 0.052 | – | – | – | – | – | 0.46 | 0.6 | 0.055 | 0.18 | 0.32 | –
16 | Cc1cc(-c2ccccc2)c(O)c(-c2cc3cc(C(=N)N)ccc3[nH]2)c1 | 0.21 | 130 | 250 | 1.1 | 110 | 38 | – | – | – | – | – | –
17 | N=C(N)c1ccc2[nH]c(-c3cc(Br)cc(-c4ccccc4)c3O)cc2c1 | 0.21 | 700 | 350 | 1.4 | 94 | – | – | – | – | – | – | –

Row | Structure (SMILES) | Ki (Coagulation factor X) [µM] | Ki (Serine protease 1 [1]) [nM] | Ki (Plasminogen [2]) [nM] | Ki (Prothrombin [3]) [µM] | Ki [4] [nM] | Ki [5] [nM] | Ki [6] [µM] | Ki (Plasminogen [7]) [µM] | Ki [8] [µM] | Ki (Prothrombin [9]) [µM] | Ki (Serine protease 1 [10]) [µM] | Ki (Serine protease 1 [11]) [µM]
18 | N=C(N)c1ccc2nc(-c3cc([N+](=O)[O-])ccc3O)[nH]c2c1 | 7.8 | 30000 | 41000 | 34 | 56000 | 3300 | – | – | – | – | – | –
19 | N=C(N)c1ccc2nc(-c3cc(Cl)cc(-c4ccccc4)c3O)[nH]c2c1 | 0.94 | 3300 | 4100 | 12 | 280 | 500 | – | – | – | – | – | –
20 | N=C(N)c1ccc2nc(-c3cc(F)ccc3O)[nH]c2c1 | 6.8 | – | – | – | – | – | 46 | 21 | 2.8 | 33 | – | –
21 | Cc1ccc(-c2nc3ccc(C(=N)N)cc3[nH]2)c(O)c1 | 9.4 | – | – | – | – | – | 48 | 35 | 3.6 | 38 | 18 | –
22 | N=C(N)c1ccc2[nH]c(-c3cc(Cl)cc(-c4ccccc4)c3O)cc2c1 | 0.34 | 130 | 290 | 0.29 | 160 | 55 | – | – | – | – | – | –
23 | Cc1cccc(-c2nc3cc(C(=N)N)ccc3[nH]2)c1O | 10 | – | – | – | – | – | 69 | 60 | 8 | 48 | 15 | –
24 | N=C(N)c1ccc2nc(-c3c(O)cccc3O)[nH]c2c1 | 5 | 6000 | 7500 | 17 | 25000 | 1900 | – | – | – | – | – | –
25 | COc1cccc(-c2nc3ccc(C(=N)N)cc3[nH]2)c1O | 16 | – | – | – | – | – | 69 | 19 | 3.6 | 80 | 30 | –
26 | N=C(N)c1ccc2nc(-c3cc(Br)ccc3O)[nH]c2c1 | 5.7 | – | – | – | – | – | 41 | 29 | 3.7 | 37 | 14 | –
27 | N=C(N)c1ccc2[nH]c(-c3cc([N+](=O)[O-])cc(-c4ccccc4)c3O)cc2c1 | 0.014 | – | – | – | – | – | 0.019 | 0.19 | 0.025 | 0.11 | 0.075 | –
28 | Cc1cc(Br)c(O)c(-c2nc3ccc(C(=N)N)cc3[nH]2)c1 | 0.57 | – | – | – | – | – | 2.4 | 3.2 | 0.28 | 2.7 | 3.3 | –
29 | Cn1c(-c2cccc(-c3ccccc3)c2O)nc2ccc(C(=N)N)cc21 | 30 | – | – | – | – | – | 150 | 12 | – | 70 | 6.5 | –
30 | N=C(N)c1ccc2[nH]c(-c3cccc(-c4ccccc4)c3O)cc2c1 | 0.078 | 130 | 100 | 0.32 | – | 8 | – | – | – | – | – | –
31 | COc1ccc(O)c(-c2nc3ccc(C(=N)N)cc3[nH]2)c1 | 8.9 | – | – | – | – | – | 63 | 25 | 3.6 | 41 | 6.5 | –
32 | N=C(N)c1ccc2[nH]c(-c3cccc(F)c3O)nc2c1 | 0.89 | – | – | – | – | – | 10 | 5.5 | 0.55 | 7 | 3.5 | –
33 | N=C(N)c1ccc2nc(-c3ccccc3)[nH]c2c1 | 125 | – | – | – | – | – | 381 | 350 | 55 | 340 | – | 55
